From ChEMBL document CHEMBL1817648, “Synthesis and in vitro antibacterial activity of a series of novel gatifloxacin derivatives” (Eur J Med Chem, 2011) come the findings set out here.

In brackets after ≈: the same amount, converted by molar mass.

In data set [1] the test system is Enterococcus faecalis. The data set is described as follows: Antibacterial activity against Enterococcus faecalis 08-10 after 18 to 24 hrs by NCCLS M100-S11 two fold serial dilution method. Type of data set: functional.
Data set [2] has as its system Escherichia coli. The data set can be described thus: Antibacterial activity against Escherichia coli 08-21 after 18 to 24 hrs by NCCLS M100-S11 two fold serial dilution method. It is filed as functional.
For data set [3], the system named is Staphylococcus epidermidis. The data set can be described thus: Antibacterial activity against methicillin-sensitive Staphylococcus epidermidis 09-3 after 18 to 24 hrs by NCCLS M100-S11 two fold serial dilution method. It is filed as functional. Summed up: (§1)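 Two-fold serial dilution in agar medium. MIC read as the lowest concentration giving complete inhibition of bacterial growth after incubation at 35 °C for 18–24 h.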

Data set [4] concerns Enterococcus faecium. The data set can be described thus: Antibacterial activity against Enterococcus faecium 08-2 after 18 to 24 hrs by NCCLS M100-S11 two fold serial dilution method. Type of data set: functional.
The test system of data set [5] is Pseudomonas aeruginosa. The data set can be described thus: Antibacterial activity against Pseudomonas aeruginosa ATCC 27853 after 18 to 24 hrs by NCCLS M100-S11 two fold serial dilution method. Type of data set: functional.
In data set [6] the test system is Pseudomonas aeruginosa. The data set can be described thus: Antibacterial activity against Pseudomonas aeruginosa 09-32 after 18 to 24 hrs by NCCLS M100-S11 two fold serial dilution method. It is filed as functional.
Data set [7] relates to Staphylococcus aureus. The data set is described as follows: Antibacterial activity against methicillin-sensitive Staphylococcus aureus 08-1 after 18 to 24 hrs by NCCLS M100-S11 two fold serial dilution method. Type of data set: functional.
Data set [8] has as its system Enterococcus faecium. The data set is described as follows: Antibacterial activity against Enterococcus faecium 08-7 after 18 to 24 hrs by NCCLS M100-S11 two fold serial dilution method. Type of data set: functional.
Data set [9] relates to Staphylococcus epidermidis. The data set is described as follows: Antibacterial activity against methicillin-sensitive Staphylococcus epidermidis 09-6 after 18 to 24 hrs by NCCLS M100-S11 two fold serial dilution method. It is filed as functional. In a few lines: as §1
The subject of data set [10] is Staphylococcus aureus. The data set can be described thus: Antibacterial activity against Staphylococcus aureus ATCC 25923 after 18 to 24 hrs by NCCLS M100-S11 two fold serial dilution method. To be noted: ATCC25923. It is filed as functional.
Data set [11] deals with Escherichia coli. The data set is described as follows: Antibacterial activity against Escherichia coli 08-22 after 18 to 24 hrs by NCCLS M100-S11 two fold serial dilution method. Type of data set: functional.
Data set [12] relates to Klebsiella pneumoniae. The data set is described as follows: Antibacterial activity against Klebsiella pneumoniae 09-23 after 18 to 24 hrs by NCCLS M100-S11 two fold serial dilution method. It is filed as functional.
The subject of data set [13] is Klebsiella pneumoniae. The data set is described as follows: Antibacterial activity against Klebsiella pneumoniae 09-22 after 18 to 24 hrs by NCCLS M100-S11 two fold serial dilution method. It is filed as functional.
Data set [14] deals with Streptococcus pneumoniae. The data set is described as follows: Antibacterial activity against Streptococcus pneumoniae 08-2 after 18 to 24 hrs by NCCLS M100-S11 two fold serial dilution method. It is filed as functional.
The test system of data set [15] is Escherichia coli. The data set can be described thus: Antibacterial activity against Escherichia coli ATCC 25922 after 18 to 24 hrs by NCCLS M100-S11 two fold serial dilution method. It is filed as functional. As to conditions: ATCC25922.
The test system of data set [16] is Staphylococcus aureus. The data set can be described thus: Antibacterial activity against methicillin-resistant Staphylococcus aureus 08-1 after 18 to 24 hrs by NCCLS M100-S11 two fold serial dilution method. It is filed as functional. Summed up:
as §1

In data set [17] the test system is Pseudomonas aeruginosa. The data set can be described thus: Antibacterial activity against Pseudomonas aeruginosa 09-33 after 18 to 24 hrs by NCCLS M100-S11 two fold serial dilution method. It is filed as functional.
For data set [18], the system named is Streptococcus pneumoniae. The data set is described as follows: Antibacterial activity against Streptococcus pneumoniae 08-4 after 18 to 24 hrs by NCCLS M100-S11 two fold serial dilution method. Type of data set: functional.
Data set [19] has as its system Pseudomonas aeruginosa. The data set can be described thus: Antibacterial activity against Pseudomonas aeruginosa 09-34 after 18 to 24 hrs by NCCLS M100-S11 two fold serial dilution method. Type of data set: functional.
Data set [20] is described as follows: Cytotoxicity against african green monkey Vero cells after 72 hrs by MTT assay. It is filed as cell-based. As to conditions: chlorocebus sabaeus. In a few lines: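 Vero cells were kept in Minimum Essential Medium with Earle's salts plus 10% fetal bovine serum at 37 °C under 5% CO₂. Cells were seeded at 1 × 10⁴ per well and allowed to recover 24 h. Medium was then replaced with assay medium containing compound or no drug, and cells were exposed for 72 h. CC₅₀ is the 50% cellular cytotoxic concentration.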

For data set [21], the system named is Staphylococcus epidermidis. The data set is described as follows: Antibacterial activity against methicillin-resistant Staphylococcus epidermidis 09-4 after 18 to 24 hrs by NCCLS M100-S11 two fold serial dilution method. It is filed as functional. Summed up: as §1
For data set [22], the system named is Enterococcus faecalis. The data set is described as follows: Antibacterial activity against Enterococcus faecalis 08-12 after 18 to 24 hrs by NCCLS M100-S11 two fold serial dilution method. It is filed as functional.

One may read the MIC as the lowest concentration that inhibits growth of the organism. The CC50 is the concentration giving 50% cytotoxicity. With `CCOC(=O)CN1CCN(c2c(F)cc3c(=O)c(C(=O)O)cn(C4CC4)c3c2OC)CC1C` (configuration not stated), the MIC was over 128 µg/mL in the data set with Enterococcus faecalis [1]; over 128 µg/mL in the data set with Escherichia coli [2]; 4 µg/mL (≈ 8.67 µM) in data set [3]; over 128 µg/mL against Enterococcus faecium [4]; 128 µg/mL (≈ 277 µM) against Pseudomonas aeruginosa [5]; over 128 µg/mL with Pseudomonas aeruginosa [6]. In addition, the MIC in the data set on Staphylococcus aureus [7] is 4 µg/mL (≈ 8.67 µM); in the data set with Enterococcus faecium [8], over 128 µg/mL; in [9], 4 µg/mL (≈ 8.67 µM); in the data set with Staphylococcus aureus [10], 4 µg/mL (≈ 8.67 µM); with Escherichia coli [11] it was over 128 µg/mL; in the data set on Klebsiella pneumoniae [12] it was over 128 µg/mL. Moreover, the MIC against Klebsiella pneumoniae [13] is over 128 µg/mL; in the data set with Streptococcus pneumoniae [14], over 128 µg/mL; in the data set on Escherichia coli [15], 128 µg/mL (≈ 277 µM); against Staphylococcus aureus [16], over 128 µg/mL; with Pseudomonas aeruginosa [17] it was over 128 µg/mL; in the data set on Streptococcus pneumoniae [18], 4 µg/mL (≈ 8.67 µM). Further, the figures for the MIC (with Pseudomonas aeruginosa [19]; in data set [21]; against Enterococcus faecalis [22]) were over 128 µg/mL, 4 µg/mL (≈ 8.67 µM) and over 128 µg/mL, respectively. In [20], this compound showed a CC50 at 72 h of 1000 µg/mL (≈ 2170 µM).
In the case of `CCOC(=O)CCN1CCN(c2c(F)cc3c(=O)c(C(=O)O)cn(C4CC4)c3c2OC)CC1C` (configuration not stated), the MIC was over 128 µg/mL in the data set with Enterococcus faecalis [1]; over 128 µg/mL with Escherichia coli [2]; over 128 µg/mL in [3]; over 128 µg/mL against Enterococcus faecium [4]; 128 µg/mL (≈ 269 µM) with Pseudomonas aeruginosa [5]; over 128 µg/mL against Pseudomonas aeruginosa [6]. For the same compound, the MIC in the data set with Staphylococcus aureus [7] was over 128 µg/mL; in the data set on Enterococcus faecium [8] it was over 128 µg/mL; in data set [9], over 128 µg/mL; against Staphylococcus aureus [10] it was 128 µg/mL (≈ 269 µM); in the data set on Escherichia coli [11], over 128 µg/mL; in the data set with Klebsiella pneumoniae [12], over 128 µg/mL. Further, the MIC against Klebsiella pneumoniae [13] was over 128 µg/mL; in the data set on Streptococcus pneumoniae [14], over 128 µg/mL; with Escherichia coli [15] it was 128 µg/mL (≈ 269 µM); with Pseudomonas aeruginosa [17] it was over 128 µg/mL; against Streptococcus pneumoniae [18] it was over 128 µg/mL; against Pseudomonas aeruginosa [19], over 128 µg/mL. The MIC (in data set [21]; against Enterococcus faecalis [22]) was over 128 µg/mL throughout.
On to `COc1c(N2CCN(CC(C)=O)C(C)C2)c(F)cc2c(=O)c(C(=O)O)cn(C3CC3)c12` (configuration not stated), for which the MIC worked out at 32 µg/mL (≈ 74.2 µM) in the data set with Enterococcus faecalis [1]; 128 µg/mL (≈ 297 µM) against Escherichia coli [2]; 0.25 µg/mL (≈ 0.579 µM) in data set [3]; 32 µg/mL (≈ 74.2 µM) with Enterococcus faecium [4]; 8 µg/mL (≈ 18.5 µM) against Pseudomonas aeruginosa [5]; 2 µg/mL (≈ 4.64 µM) against Pseudomonas aeruginosa [6]. Also, the MIC came out at 1 µg/mL (≈ 2.32 µM) in the data set on Staphylococcus aureus [7]; 32 µg/mL (≈ 74.2 µM) against Enterococcus faecium [8]; 0.25 µg/mL (≈ 0.579 µM) in data set [9]; 0.25 µg/mL (≈ 0.579 µM) in the data set on Staphylococcus aureus [10]; 32 µg/mL (≈ 74.2 µM) against Escherichia coli [11]; 2 µg/mL (≈ 4.64 µM) against Klebsiella pneumoniae [12]. The MIC was 16 µg/mL (≈ 37.1 µM) against Klebsiella pneumoniae [13]; 32 µg/mL (≈ 74.2 µM) in the data set on Streptococcus pneumoniae [14]; 8 µg/mL (≈ 18.5 µM) in the data set with Escherichia coli [15]; 16 µg/mL (≈ 37.1 µM) with Staphylococcus aureus [16]; 128 µg/mL (≈ 297 µM) in the data set on Pseudomonas aeruginosa [17]; 2 µg/mL (≈ 4.64 µM) in the data set with Streptococcus pneumoniae [18]. The MIC came to 16 µg/mL (≈ 37.1 µM) against Pseudomonas aeruginosa [19], 2 µg/mL (≈ 4.64 µM) in data set [21] and 128 µg/mL (≈ 297 µM) against Enterococcus faecalis [22]. The compound also returned a CC50 at 72 h in data set [20] of 500 µg/mL (≈ 1160 µM).
As to `COc1c(N2CCNC(C)C2)c(F)cc2c(=O)c(C(=O)O)cn(C3CC3)c12` (configuration not stated) [GATIFLOXACIN], the MIC is 4 µg/mL (≈ 10.7 µM) with Enterococcus faecalis [1]; 4 µg/mL (≈ 10.7 µM) with Escherichia coli [2]; 0.25 µg/mL (≈ 0.666 µM) in data set [3]; 2 µg/mL (≈ 5.33 µM) in the data set with Enterococcus faecium [4]; 1 µg/mL (≈ 2.66 µM) in the data set with Pseudomonas aeruginosa [5]; 8 µg/mL (≈ 21.3 µM) in the data set on Pseudomonas aeruginosa [6]. Also, the MIC came to 0.06 µg/mL (≈ 0.16 µM) in the data set on Staphylococcus aureus [7]; 4 µg/mL (≈ 10.7 µM) against Enterococcus faecium [8]; 8 µg/mL (≈ 21.3 µM) in data set [9]; 0.125 µg/mL (≈ 0.333 µM) against Staphylococcus aureus [10]; 4 µg/mL (≈ 10.7 µM) against Escherichia coli [11]; 2 µg/mL (≈ 5.33 µM) against Klebsiella pneumoniae [12]. Also, the MIC with Klebsiella pneumoniae [13] came out at 0.125 µg/mL (≈ 0.333 µM); with Streptococcus pneumoniae [14] it was 4 µg/mL (≈ 10.7 µM); with Escherichia coli [15] it was 2 µg/mL (≈ 5.33 µM); in the data set on Staphylococcus aureus [16], 0.125 µg/mL (≈ 0.333 µM); against Pseudomonas aeruginosa [17], 4 µg/mL (≈ 10.7 µM); against Streptococcus pneumoniae [18], 0.25 µg/mL (≈ 0.666 µM). Also, the MIC against Pseudomonas aeruginosa [19] was 1 µg/mL (≈ 2.66 µM); in data set [21], 0.25 µg/mL (≈ 0.666 µM); with Enterococcus faecalis [22], 2 µg/mL (≈ 5.33 µM).
In the case of `C[C@H]1COc2c(N3CCN(C)CC3)c(F)cc3c(=O)c(C(=O)O)cn1c23.C[C@H]1COc2c(N3CCN(C)CC3)c(F)cc3c(=O)c(C(=O)O)cn1c23.O` [LEVOFLOXACIN], the MIC was found to be 8 µg/mL against Enterococcus faecalis [1]; 8 µg/mL in the data set on Escherichia coli [2]; 0.06 µg/mL in data set [3]; 4 µg/mL against Enterococcus faecium [4]; 16 µg/mL in the data set on Pseudomonas aeruginosa [6]; 0.25 µg/mL against Staphylococcus aureus [7]. Moreover, the MIC against Enterococcus faecium [8] was 8 µg/mL; in [9], 2 µg/mL; in the data set with Staphylococcus aureus [10], 0.25 µg/mL; against Escherichia coli [11], 4 µg/mL; with Klebsiella pneumoniae [12] it was 8 µg/mL; with Klebsiella pneumoniae [13], 16 µg/mL. Also, the MIC against Escherichia coli [15] was 2 µg/mL; with Staphylococcus aureus [16], 0.06 µg/mL; in the data set on Pseudomonas aeruginosa [17], 8 µg/mL; in [21], 0.5 µg/mL; in the data set with Enterococcus faecalis [22] it was 8 µg/mL.
